# Where no end group is shown, it is not given here.
# How the values were obtained:
# [1] = test system: H3K4me3 at Smc4, Egln1, Ext1 promoters; experiment: ChIP Realtime-PCR, H3K4me3 levels at target promoters; format: cell-based; details: doxorubicin treatment, all samples
# [2] = test system: H3K4me peptides / ING4 PHD finger; experiment: Biotinylated histone peptide pull-down, Western analysis; format: binding; details: individual substitutions, GST-fusion proteins
# T47D cells = experiment: Soft agar assay, anchorage-independent growth; format: cell-based; details: colonies scored after 21 days, vs control vector
# Summary of the method: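 T47D cells stably carrying pMSCV-ING4, pMSCV-ING4D213A or empty pMSCV; 55,000 cells plated in […] soft agar growth medium over a 1% agar base layer. Medium refreshed every three days; colonies counted at day 21. Four independent experiments, S.E.M.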
# [3] = test system: gene promoters in HT1080 cells; experiment: ChIP-chip on whole genome promoter tiling arrays; format: cell-based; details: doxorubicin treatment; 292 doxorubicin-induced target promoters
# [4] = test system: Egln1, Ext1 and Smc4 mRNA; experiment: mRNA expression Realtime-PCR; format: cell-based; details: HT1080; relative to untreated wild-type cells
# Summary of the method: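 HT1080 cells stably carrying vector, Flag-ING4 or Flag-ING4D213A, with doxorubicin-induced DNA damage. Transcripts measured by real-time PCR with TaqMan gene expression assays. Values are relative change versus untreated wild-type cells; error bars s.e.m.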
# [5] = test system: purified polynucleosomes (H3K4me3); experiment: Polynucleosome binding, Western analysis; details: recombinant proteins
# Summary of the method: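 Recombinant ING4 PHD finger proteins, wild type or carrying substitutions in the H3K4me3-binding surface, incubated with purified polynucleosomes. Bound material detected by Western blot with antibodies to the four core histones, H3K4me3 and H3K9me3.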
# H3K4me3 = experiment: Global H3K4me3 levels, Western analysis of cell lysates; format: cell-based; details: demethylase transfection, ± ING4 overexpression
# Summary of the method: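 Cells transfected with Rbp2 or Plu-1 demethylase, with or without ING4 overexpression. Whole-cell lysates probed by Western blot for H3K4me3. Four independent experiments, error bars S.E.M.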
# HT1080 cells = experiment: TUNEL assay of ING4-dependent apoptosis; format: cell-based; details: HT1080, 400 ng/ml doxorubicin 20 hours, 48 hours after transfection
# Summary of the method: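 HT1080 cells transfected with the plasmids, then given 400 ng/ml doxorubicin for 20 h, assayed 48 h after transfection. Cells fixed in methanol at −20C for 20 min, TUNEL-stained (TMR red) and mounted with DAPI. TUNEL-positive cells counted from images; s.e.m. from 3 independent fields.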
compound,measurement,setting,value
COc1cccc2c1C(=O)c1c(O)c3c(c(O)c1C2=O)C[C@@](O)(C(=O)CO)C[C@@H]3O[C@H]1C[C@H](N)[C@H](O)[C@H](C)O1 [doxorubicin],"H3K4me3 levels at Smc4, Egln1 and Ext1 promoters",[1],modestly induced
"D213A: ING4PHD with substitution D213A (EPTYCLCHQVSYGEMIGCANPDCSIEWFHFACVGLTTKPRGKWFCPR; cysteine pairing not given here; also: GST fusion, end not given here)",binding of ING4PHD mutants to H3K4me peptides in pull-down,[2],abrogated binding of the ING4PHD to the H3K4me peptides
ING4D213A: ING4 with a point mutation that abrogates H3K4me3 binding,growth in soft agar,T47D cells,failed to inhibit soft agar growth
same,average occupancy on DNA damage-dependent promoters,[3],largely absent compared to the wild-type protein
same,baseline smc4 expression,[4],inhibits baseline expression
"ING4PHD: recombinant ING4 PHD finger, aa 195–241 (EPTYCLCHQVSYGEMIGCDNPDCSIEWFHFACVGLTTKPRGKWFCPR; cysteine pairing not given here; also: GST fusion, end not given here)",interaction with H3K4me3 in nucleosomes,[5],occurs in the context of nucleosomes
PLU-1: H3K4me3-demethylase,total H3K4me3 levels,H3K4me3,decreased total H3K4me3 levels
same,ING4-dependent apoptosis,HT1080 cells,abrogated ING4-dependent apoptosis
RBP2: H3K4me3-demethylase,total H3K4me3 levels,H3K4me3,decreased total H3K4me3 levels
same,ING4-dependent apoptosis,HT1080 cells,abrogated ING4-dependent apoptosis
"W221A: ING4PHD with substitution W221A (EPTYCLCHQVSYGEMIGCDNPDCSIEAFHFACVGLTTKPRGKWFCPR; cysteine pairing not given here; also: GST fusion, end not given here)",binding of ING4PHD mutants to H3K4me peptides in pull-down,[2],abrogated binding of the ING4PHD to the H3K4me peptides
"Y198A: ING4PHD with substitution Y198A (EPTACLCHQVSYGEMIGCDNPDCSIEWFHFACVGLTTKPRGKWFCPR; cysteine pairing not given here; also: GST fusion, end not given here)",binding of ING4PHD mutants to H3K4me peptides in pull-down,[2],abrogated binding of the ING4PHD to the H3K4me peptides
